Assay results: ChEMBL document CHEMBL4622841, “Structural modifications of indolinones bearing a pyrrole moiety and discovery of a multi-kinase inhibitor with potent antitumor activity” (Bioorg Med Chem, 2020)
Calls of active or inactive are those of the source. The calls are words filed in the database; no cut-off is given here.

Experiments:
[1] = system: MKN-74; test: Induction of apoptosis in human MKN74 cells assessed as viable cells at 1 uM incubated for 72 hrs by Annexin-V-FITC/propidium iodide staining-based flow cytometric analysis (reference value: 76.84%); format: functional; conditions: MKN-74, 72 h, read-out: Activity
[2] = system: MKN-74; test: Induction of apoptosis in human MKN74 cells assessed as necrotic cells at 0.3 uM incubated for 72 hrs by Annexin-V-FITC/propidium iodide staining-based flow cytometric analysis (reference value: 6.29%); format: functional
[3] = biological target: Vascular endothelial growth factor receptor 2 (Homo sapiens, UniProt P35968); test: Inhibition of N-terminal GST fused human VEGFR2 cytoplasmic domain (790 to 1356 (end) residues) expressed in baculovirus expression system using FAM-labeled peptide and ATP as substrate preincubated for 10 mins followed by substrate addition measured after 1 hr by mobility shift assay
[4] = Inhibition of GST-tagged human recombinant VEGFR3 cytoplasmic domain (800 to 1297 residues) Q890H/V1128L/H1146R mutant expressed in baculovirus expression system using FAM-labeled peptide and ATP as substrate preincubated for 10 mins followed by substrate addition measured after 1 hr by mobility shift assay
[5] = biological target: Mast/stem cell growth factor receptor Kit (Homo sapiens, UniProt P10721); test: Inhibition of c-Kit (unknown origin) using FAM-labeled peptide and ATP as substrate preincubated for 10 mins followed by substrate addition measured after 1 hr by mobility shift assay
[6] = biological target: T1, Serine/threonine-protein kinase Chk1 (Homo sapiens, UniProt O14757); test: Inhibition of CHK (unknown origin) using FAM-labeled peptide and ATP as substrate preincubated for 10 mins followed by substrate addition measured after 1 hr by mobility shift assay
T1 sequence (O14757 whole entry): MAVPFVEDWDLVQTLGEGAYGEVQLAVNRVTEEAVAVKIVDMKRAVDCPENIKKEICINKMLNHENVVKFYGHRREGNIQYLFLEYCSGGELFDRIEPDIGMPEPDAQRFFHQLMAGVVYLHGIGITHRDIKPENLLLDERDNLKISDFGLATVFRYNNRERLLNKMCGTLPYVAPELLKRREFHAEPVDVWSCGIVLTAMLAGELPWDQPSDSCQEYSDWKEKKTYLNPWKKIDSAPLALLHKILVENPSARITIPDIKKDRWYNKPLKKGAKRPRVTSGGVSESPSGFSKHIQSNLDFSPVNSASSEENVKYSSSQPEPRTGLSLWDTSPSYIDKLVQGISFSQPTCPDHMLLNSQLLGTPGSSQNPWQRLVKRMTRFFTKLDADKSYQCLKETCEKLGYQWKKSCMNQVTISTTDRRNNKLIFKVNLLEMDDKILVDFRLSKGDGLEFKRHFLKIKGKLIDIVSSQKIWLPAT

[7] = biological target: T2, Serine/threonine-protein kinase Chk1 (Homo sapiens) (UniProt O14757); test: Inhibition of CHK (unknown origin) at 1 uM using FAM-labeled peptide and ATP as substrate preincubated for 10 mins followed by substrate addition measured after 1 hr by mobility shift assay
T2 sequence (whole entry): T1 sequence (O14757 whole entry)

[8] = biological target: Serine/threonine-protein kinase B-raf (Homo sapiens, UniProt P15056); test: Inhibition of B-Raf (unknown origin) at 1 uM using FAM-labeled peptide and ATP as substrate preincubated for 10 mins followed by substrate addition measured after 1 hr by mobility shift assay
[9] = system: HT-29; test: Inhibition of receptor tyrosine kinase in human HT-29 cells assessed as reduction in ERK phosphorylation at Thr202/Tyr204 residues at 3 uM after 24 hrs by Western blotting analysis; format: cell-based
Method in brief: (§1)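 Cells cultured overnight, then treated with compound at different concentrations for 24 h. About 1×10⁶ cells harvested and immunoblotted for p-AKT (Ser473), AKT, p-ERK (Thr202/Tyr204), ERK, with GAPDH as loading control. Detection by chemiluminescence and gel imaging. Blots shown are representative of several experiments.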

[10] = system: HepG2; test: Inhibition of receptor tyrosine kinase in human HepG2 cells assessed as reduction in ERK phosphorylation at Thr202/Tyr204 residues at 3 uM after 24 hrs by Western blotting analysis; format: cell-based; method in brief: as §1
[11] = system: MKN-74; test: Inhibition of colony formation in human MKN74 cells measured after 14 days by crystal violet staining-based assay; format: functional, cell-based
Method in brief: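 Cells plated and exposed to test agent at a range of concentrations for 14 days, then colonies counted. Colony formation expressed relative to vehicle-treated cells as mean ± SEM. Significance versus vehicle by unpaired two-tailed Student's t-test.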

[12] = system: HT-29; test: Induction of apoptosis in human HT-29 cells incubated for 72 hrs by Annexin-V-FITC/propidium iodide staining-based flow cytometric analysis; format: functional, cell-based
[13] = system: HEK-293T; test: Induction of apoptosis in human HEK293T cells by Annexin-V-FITC/propidium iodide staining-based flow cytometric analysis; format: cell-based
[14] = system: HT-29; test: Induction of apoptosis in human HT-29 cells assessed as late apoptotic cells at 1 uM incubated for 72 hrs by Annexin-V-FITC/propidium iodide staining-based flow cytometric analysis (reference value: 6.12%); format: functional
[15] = system: HT-29; test: Induction of apoptosis in human HT-29 cells assessed as early apoptotic cells at 3 uM incubated for 72 hrs by Annexin-V-FITC/propidium iodide staining-based flow cytometric analysis (reference value: 3.18%); format: functional
[16] = system: MKN-74; test: Induction of apoptosis in human MKN74 cells assessed as early apoptotic cells at 0.3 uM incubated for 72 hrs by Annexin-V-FITC/propidium iodide staining-based flow cytometric analysis (reference value: 1.98%); format: functional
[17] = system: MKN-74; test: Induction of apoptosis in human MKN74 cells assessed as late apoptotic cells at 0.3 uM incubated for 72 hrs by Annexin-V-FITC/propidium iodide staining-based flow cytometric analysis (reference value: 12.42%); format: functional
[18] = system: MKN-74; test: Induction of apoptosis in human MKN74 cells assessed as early apoptotic cells at 1 uM incubated for 72 hrs by Annexin-V-FITC/propidium iodide staining-based flow cytometric analysis (reference value: 1.98%); format: functional
[19] = system: HepG2; test: Induction of apoptosis in human HepG2 cells assessed as late apoptotic cells at 0.3 uM incubated for 72 hrs by Annexin-V-FITC/propidium iodide staining-based flow cytometric analysis (reference value: 2.89%); format: functional
[20] = system: HepG2; test: Induction of apoptosis in human HepG2 cells assessed as late apoptotic cells at 1 uM incubated for 72 hrs by Annexin-V-FITC/propidium iodide staining-based flow cytometric analysis (reference value: 2.89%); format: functional
[21] = system: HepG2; test: Induction of apoptosis in human HepG2 cells assessed as early apoptotic cells at 3 uM incubated for 72 hrs by Annexin-V-FITC/propidium iodide staining-based flow cytometric analysis (reference value: 1.08%); format: functional
[22] = system: HUVEC; test: Induction of apoptosis in human HUVEC cells assessed as early apoptotic cells at 0.3 uM incubated for 48 hrs by Annexin-V-FITC/propidium iodide staining-based flow cytometric analysis (reference value: 3.63%); format: functional
[23] = system: HUVEC; test: Induction of apoptosis in human HUVEC cells assessed as late apoptotic cells at 1 uM incubated for 48 hrs by Annexin-V-FITC/propidium iodide staining-based flow cytometric analysis (reference value: 3.48%); format: functional
[24] = Half life in human liver microsomes; format: ADME, Microsome
[25] = system: HT-29; test: Antitumor activity against human HT-29 cells xenografted in nu/nu mouse assessed as tumour growth inhibition at 100 mg/kg, po qd for 18 days and measured twice per week by vernier caliper method; format: functional; conditions: HT-29, po, 432 h, read-out: TGI

Chain of Serine/threonine-protein kinase B-raf (P15056 whole entry): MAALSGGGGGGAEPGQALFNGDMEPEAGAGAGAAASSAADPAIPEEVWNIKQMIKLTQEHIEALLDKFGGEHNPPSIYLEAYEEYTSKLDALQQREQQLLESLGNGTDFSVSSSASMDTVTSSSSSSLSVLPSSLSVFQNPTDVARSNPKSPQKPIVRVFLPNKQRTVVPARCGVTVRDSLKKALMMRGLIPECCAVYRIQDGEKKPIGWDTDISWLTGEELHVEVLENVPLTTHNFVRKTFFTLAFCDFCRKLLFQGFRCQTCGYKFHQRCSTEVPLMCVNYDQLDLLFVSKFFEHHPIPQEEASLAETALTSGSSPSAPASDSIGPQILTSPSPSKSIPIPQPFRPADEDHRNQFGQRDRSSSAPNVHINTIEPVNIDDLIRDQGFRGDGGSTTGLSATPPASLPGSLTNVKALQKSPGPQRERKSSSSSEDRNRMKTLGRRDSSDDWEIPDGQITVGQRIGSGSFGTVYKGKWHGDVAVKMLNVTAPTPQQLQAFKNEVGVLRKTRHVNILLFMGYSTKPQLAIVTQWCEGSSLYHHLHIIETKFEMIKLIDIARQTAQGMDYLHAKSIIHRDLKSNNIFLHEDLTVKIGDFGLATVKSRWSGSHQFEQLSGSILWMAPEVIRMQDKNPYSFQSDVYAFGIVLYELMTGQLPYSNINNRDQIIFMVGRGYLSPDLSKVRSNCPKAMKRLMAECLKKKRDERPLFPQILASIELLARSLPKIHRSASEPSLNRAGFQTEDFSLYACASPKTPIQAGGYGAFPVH
Chain of Vascular endothelial growth factor receptor 2 (P35968 whole entry, the tested form may be a part): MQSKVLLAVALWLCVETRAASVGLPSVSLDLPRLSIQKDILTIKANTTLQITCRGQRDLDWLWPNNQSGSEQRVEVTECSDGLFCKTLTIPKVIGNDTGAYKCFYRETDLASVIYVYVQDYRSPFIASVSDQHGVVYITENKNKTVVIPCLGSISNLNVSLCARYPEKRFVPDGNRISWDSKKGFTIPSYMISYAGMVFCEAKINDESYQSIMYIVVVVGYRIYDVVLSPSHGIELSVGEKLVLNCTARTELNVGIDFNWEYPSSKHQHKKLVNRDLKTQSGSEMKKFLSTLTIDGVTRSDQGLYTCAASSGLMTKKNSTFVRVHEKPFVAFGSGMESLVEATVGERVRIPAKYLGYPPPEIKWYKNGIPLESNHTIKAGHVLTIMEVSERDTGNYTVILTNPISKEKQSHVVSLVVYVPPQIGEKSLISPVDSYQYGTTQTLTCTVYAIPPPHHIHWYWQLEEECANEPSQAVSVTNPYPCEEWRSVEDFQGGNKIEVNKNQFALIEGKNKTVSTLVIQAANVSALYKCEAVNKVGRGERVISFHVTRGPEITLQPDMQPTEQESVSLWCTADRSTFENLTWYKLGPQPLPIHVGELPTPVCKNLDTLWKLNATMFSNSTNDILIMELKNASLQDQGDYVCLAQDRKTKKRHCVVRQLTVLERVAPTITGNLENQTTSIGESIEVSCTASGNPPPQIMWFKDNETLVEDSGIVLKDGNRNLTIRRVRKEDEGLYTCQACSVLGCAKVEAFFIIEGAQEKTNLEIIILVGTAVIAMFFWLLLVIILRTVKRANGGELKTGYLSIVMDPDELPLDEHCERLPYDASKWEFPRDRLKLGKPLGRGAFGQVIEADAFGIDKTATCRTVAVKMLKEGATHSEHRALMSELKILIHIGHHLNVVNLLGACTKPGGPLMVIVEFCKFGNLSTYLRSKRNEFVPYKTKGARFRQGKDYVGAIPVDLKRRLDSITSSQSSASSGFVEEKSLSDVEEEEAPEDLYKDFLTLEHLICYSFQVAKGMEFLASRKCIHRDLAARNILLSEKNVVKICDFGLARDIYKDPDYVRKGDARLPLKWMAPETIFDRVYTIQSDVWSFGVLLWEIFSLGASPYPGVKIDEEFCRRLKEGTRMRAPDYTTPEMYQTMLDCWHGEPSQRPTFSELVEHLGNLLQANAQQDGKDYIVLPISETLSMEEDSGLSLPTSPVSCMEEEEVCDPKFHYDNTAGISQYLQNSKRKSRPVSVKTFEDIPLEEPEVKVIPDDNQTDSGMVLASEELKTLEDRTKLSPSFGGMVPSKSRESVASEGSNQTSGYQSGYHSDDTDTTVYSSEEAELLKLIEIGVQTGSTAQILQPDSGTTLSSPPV
Chain of Mast/stem cell growth factor receptor Kit (P10721 whole entry): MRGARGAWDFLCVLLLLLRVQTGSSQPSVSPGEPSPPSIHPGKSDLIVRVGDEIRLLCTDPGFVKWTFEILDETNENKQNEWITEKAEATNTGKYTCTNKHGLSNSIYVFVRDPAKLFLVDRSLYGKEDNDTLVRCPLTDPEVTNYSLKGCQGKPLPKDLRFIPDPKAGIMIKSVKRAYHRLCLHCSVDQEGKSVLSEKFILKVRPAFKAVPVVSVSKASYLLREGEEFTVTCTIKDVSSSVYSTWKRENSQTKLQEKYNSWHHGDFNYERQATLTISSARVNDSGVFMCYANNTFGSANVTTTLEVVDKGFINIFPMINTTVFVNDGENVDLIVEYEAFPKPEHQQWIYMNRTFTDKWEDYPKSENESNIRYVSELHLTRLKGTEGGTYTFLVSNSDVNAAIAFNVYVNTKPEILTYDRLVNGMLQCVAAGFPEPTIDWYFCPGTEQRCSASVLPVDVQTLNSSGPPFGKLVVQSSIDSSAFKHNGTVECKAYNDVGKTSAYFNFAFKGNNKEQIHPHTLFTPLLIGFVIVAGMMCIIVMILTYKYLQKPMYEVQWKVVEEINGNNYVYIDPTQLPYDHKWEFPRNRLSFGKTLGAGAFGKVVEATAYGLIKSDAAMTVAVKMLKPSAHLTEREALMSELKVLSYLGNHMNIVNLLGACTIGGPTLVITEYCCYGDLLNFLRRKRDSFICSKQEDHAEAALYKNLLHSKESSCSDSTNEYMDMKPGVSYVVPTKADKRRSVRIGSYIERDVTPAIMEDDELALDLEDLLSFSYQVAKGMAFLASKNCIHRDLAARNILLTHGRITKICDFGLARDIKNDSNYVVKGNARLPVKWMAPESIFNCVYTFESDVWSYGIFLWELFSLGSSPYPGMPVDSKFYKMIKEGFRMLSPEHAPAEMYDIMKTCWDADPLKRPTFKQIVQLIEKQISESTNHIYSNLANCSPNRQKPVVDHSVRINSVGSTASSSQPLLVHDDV

Structure (SMILES): COC(=O)c1ccc2c(c1)NC(=O)/C2=C(\Nc1ccc(-n2c(C)ccc2CN2CCN(C)CC2)cc1)c1ccccc1
- viability at 1 µM [1]: 62.9%
- Activity [2]: 6.48%
- IC50 [3]: 6.5 nM
- IC50 [4]: 6.3 nM
- IC50 [5]: 17 nM
- IC50 [6]: > 1000 nM
- inhibition [7]: inactive
- inhibition [8]: inactive
- inhibition [9]: Active
- inhibition [10]: Active
- inhibition [11]: Dose-dependent effect
- Activity [12]: Dose-dependent effect
- Activity [13]: Non-Toxic
- Activity [14]: 37.8%
- Activity [15]: 0.54%
- Activity [16]: 2.41%
- Activity [17]: 16.86%
- Activity [18]: 5.73%
- Activity [19]: 4.64%
- Activity [20]: 61.54%
- Activity [21]: 16.52%
- Activity [22]: 2.36%
- Activity [23]: 3.09%
- half-life [24]: 21.2 min
- inhibition in vivo at 100 mg/kg [25]: 13.4%
